Bioassay records (PubChem BioAssay)
MrgX1 antag – human MrgX1 receptor antagonism, primary screen; MRGX1-HEK293 calcium flux, Fluo-4, BAM8-22 antagonism; stronger effect = lower value; Q96LB2; 1.3% of 310,000 active; B-score at 10 µM;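 active = calcium-response B-score plate-corrected more than 3 library SD below zero, starting fluorescence within 5 deviations, no agonist response on first addition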;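 also: peak minus trough fluorescence over baseline after final BAM8-22 challenge near maximal dose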
Target sequence (Q96LB2 whole entry, looked up): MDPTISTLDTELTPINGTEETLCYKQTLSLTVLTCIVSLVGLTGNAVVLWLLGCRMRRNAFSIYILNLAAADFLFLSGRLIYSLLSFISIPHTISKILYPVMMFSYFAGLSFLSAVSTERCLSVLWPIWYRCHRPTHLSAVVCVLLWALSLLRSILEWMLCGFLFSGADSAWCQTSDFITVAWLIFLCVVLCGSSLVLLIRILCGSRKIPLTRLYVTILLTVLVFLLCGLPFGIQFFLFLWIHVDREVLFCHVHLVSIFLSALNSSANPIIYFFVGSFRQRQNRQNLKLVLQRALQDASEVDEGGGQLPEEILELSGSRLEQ
RGS4 inh – inhibitors of human RGS4. B-score at 10 µM. 0.45% of 310,000 active. HEK293 M3R/RGS4 inducible, Fluo-4 calcium flux; stronger effect = higher value; triggered by carbachol at its EC20. P49798. AID 463165;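 active = B-score, a plate-corrected calcium signal, over three deviations above library mean, with baseline fluorescence within five deviations of library mean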;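 also: RGS4 expression induced by doxycycline in cells with stable M3 receptor; B-score is computed from the integrated fluorescence ratio over baseline after carbachol; higher B-score means a larger calcium signal and so more RGS4 inhibition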
MrgX1 PAM – allosterically activates human MrgX1 receptor signaling; Q96LB2; MrgX1-HEK293, Fluo-4 calcium flux, FDSS; stronger effect = higher value; B-score at 10 µM; 0.63% of 310,000 active;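 active = plate-corrected calcium response at least 3 library SD above typical, normal starting fluorescence, not activating the receptor alone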;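 also: compound read alongside a low EC10 to EC30 dose of BAM8-22 agonist; peak minus trough fluorescence over baseline measured at the second addition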
MrgX1 ag – agonists of human MrgX1 receptor; MrgX1-HEK293 cells, Fluo-4 calcium fluorescence, agonist mode; stronger effect = higher value; B-score at 10 µM; AID 588627; Q96LB2; 0.44% of 310,000 active;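 active = calcium response B-score plate-corrected fluorescence ratio at least 3 library SD, with starting fluorescence B-score inside 5 SD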
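Material: MrgX1-expressing HEK293 cells / Dosing: compound as first of three additions / Incubation: overnight seeding, then 1 h dark dye loading / Signal: Fluo-4 NW calcium fluorescence / Evaluation: B-scored fluorescence response ratio / Benchmarks: positive and negative control wells on each plate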
RGS4 pot – RGS4 potentiation or activation. AID 463111. B-score at 10 µM. HEK293 M3R/inducible RGS4, carbachol calcium flux Fluo4; stronger effect = lower value. 0.92% of 310,000 active;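 active = B-score of the integrated calcium signal more than 4 SD below the library mean, with starting fluorescence not abnormally high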;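 also: negative B-score means reduced calcium response which marks RGS4 activation or potentiation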
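Material: Inducible-RGS4 HEK293 cells carrying M3 receptor; also added: carbachol at ECmax as muscarinic agonist stimulus; incubation: compound preincubation 20 min at room temperature before agonist; signal: Fluo4-AM (2 µM) calcium-flux fluorescence, kinetic read; measure: integrated calcium ratio converted to B score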
MrgX1 ant reconf – confirmation of human MrgX1 receptor antagonists | MrgX1-HEK293, BAM8-22 calcium flux, Fluo-4; stronger effect = lower value | shares compounds with MrgX1 antag | remaining BAM8-22 calcium response % of control (stronger effect = lower value), % at 10 µM | 19% of 2,300 active | AID 602420;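 active = remaining agonist calcium response no higher than 100% minus 3 SD of agonist-only control wells, with starting fluorescence near control levels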;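 also: agonist BAM8-22 given at a near maximal EC90 to ECmax level; peak minus minimum fluorescence divided by baseline after agonist addition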
HEK293 Ca flux – activity in parental HEK293 cells lacking MrgX1 | 2% of 4,000 active | AID 624111 | fluorescence ratio F(max-min)/F0 at 10 µM | Fluo-4 calcium fluorescence, FDSS | shares compounds with MrgX1 antag;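 active = duplicate-averaged calcium fluorescence ratio at least three times the standard deviation of buffer wells, a nonspecific response in parental cells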
HEK293 Ca counter – activity in parental HEK293 cells without MrgX1. 0.4% of 4,000 active. AID 624114. fluorescence ratio F(max-min)/F0 at 10 µM. shares compounds with MrgX1 antag. parental HEK293 calcium flux, Fluo-4 fluorescence ratio; stronger effect = higher value;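 active = calcium fluorescence ratio, averaged over duplicates, at least 3 SD of the buffer-well ratio, meaning a nonspecific response in receptor-free cells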;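 also: untransfected parental HEK293 lacking MrgX1 used as counterscreen for MrgX1 allosteric activators; fluorescence change taken during the second addition on a kinetic imager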
HEK293 Ca cntr2 – counter-screen for MrgX1 activators: effect in parental HEK293 cells. shares compounds with MrgX1 antag. Fluo-4 calcium fluorescence (FDSS); stronger effect = higher value. fluorescence ratio F(max-min)/F0 at 10 µM. 8.7% of 4,000 active. AID 624115;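 active = calcium fluorescence ratio at least three times the spread of buffer wells, meaning a non-specific response in parental cells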
* = called active by the depositor; i = inactive; . = not tested or not shown. The list is not random: actives were taken first. Their share in the collection is about 3.5%.

SMILES	MrgX1 antag	RGS4 inh	MrgX1 PAM	MrgX1 ag	RGS4 pot	MrgX1 ant reconf	HEK293 Ca flux	HEK293 Ca counter	HEK293 Ca cntr2
CCCCOCCCNc1ncnc2c1[nH]c1ccccc12	-13.9*	i	i	i	i	26.2%*	i	i	i
Cn1cc(S(=O)(=O)N2CCCC2)cc1C(=O)N1CCN(c2ccccc2)CC1	-7.65*	i	i	i	i	83.5%*	i	i	i
Cc1ccc(CC(=O)NCc2ccc(F)cc2)cc1	-5.03*	i	i	i	i	i	i	i	i
CCC1CCCCN1C(=O)N[C@@H](Cc1ccccc1)C(=O)O (some centres not stated)	-4.96*	i	i	i	i	i	i	i	i
CCCNC(=O)c1ccc2nc(-c3ccccc3)c(-c3ccccc3)nc2c1	-5.34*	i	i	i	i	i	i	i	i
CC(C)Cc1nnc(NC(=O)c2ccc3c(c2)NC(=O)C(C)S3)s1 (configuration not stated)	i	i	i	i	i	.	.	.	.
CC(C)N=C(N)N=C(N)Nc1ccc(Cl)cc1	i	.	i	i	.	.	.	.	.
Cn1c(CCC(=O)OCC(=O)NCC(F)(F)F)nc(=O)c2ccccc21	-5.59*	i	i	i	i	i	i	i	i
COc1cccc(OCCCOc2ccccc2C(C)C)c1	-6.89*	i	i	i	i	i	i	i	i
O=C(CCC1CCCN(C(=O)CCC(F)(F)F)C1)NCc1ccc(F)c(F)c1 (configuration not stated)	-4.78*	i	i	i	i	i	i	i	i
CC(C)(C)NC(=O)COC(=O)c1ccccc1OCC(=O)Nc1ccc(Br)cc1	i	i	i	i	i	.	.	.	.
CCCN(CCC)S(=O)(=O)c1ccc(C(=O)Nc2nc3c(s2)CCc2ccccc2-3)cc1	-5.2*	i	i	i	i	i	i	i	i
CN(C)C(CNC(=O)CCc1nc2sc3c(c2c(=O)[nH]1)CCCC3)c1ccccc1 (configuration not stated)	-6.48*	i	i	i	i	i	i	i	i
CCOC(=O)C(NC(=O)c1ccccc1)(Nc1nnc(C)s1)C(F)(F)F (configuration not stated)	-8.7*	i	i	i	i	i	i	i	i
Cc1c(C(=O)NC2CCOC2)oc2c(F)cccc12 (configuration not stated)	i	i	i	i	i	.	.	.	.
Cc1ccc(S(=O)(=O)N(C)C)cc1NC(=O)Cn1c(CN2CCOCC2)nc2ccccc2c1=O	-4.95*	i	i	i	i	i	i	i	i
O=C(C1CCC(=O)N(C2CCCC2)C1)N1CCN(Cc2cccc(Cl)c2)CC1 (configuration not stated)	i	i	i	i	i	.	.	.	.
CCOC(=O)C1CCN(C/C=C/c2ccccc2[N+](=O)[O-])CC1	i	i	i	i	i	.	.	.	.
CCn1c(CSc2nc(C)cs2)nc2cc(S(=O)(=O)N(C)C)ccc21	-4.64*	i	i	i	i	i	i	i	i
CCC(C)(C(=O)NC1CCCC1)N(C(=O)c1ccccn1)c1ccccc1 (configuration not stated)	-7.97*	i	i	i	i	i	i	i	i
Cc1nnnn1/C(=C\c1ccccc1)C(=O)OCC(=O)NC(C)(C)C	i	i	i	i	i	.	.	.	.
